A short description of assay [1]: inhibitors of TNFa-induced NFkB p65 translocation, primary screen, imaging, HUVEC, MLSMR starter and 10KST1 sets (AID 438;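 active means inhibition above 20% together with a positive visual image hit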;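 further: compound added about 3h40 before a 20 min TNFalpha stimulation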;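 on inhibition: signal is the nuclear over cytoplasmic p65 intensity ratio per well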). Conditions: HUVEC TNFa-induced p65 nuclear translocation; cell count: measured here: nuclei count (cytotoxicity indicator), at 2.08 µM; inhibition: at 2 µM, stronger effect = higher value, 0% TNFa-plus-vehicle, 100% no-TNFa wells.
Assay [2] can be described thus: reduction of polyQ htt aggregates in cells – imaging, exon1htt(103Q)mCFP cells, high-content imaging, primary screen (AID 483;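 active means visual image review flags a hit and inhibition of aggregation exceeds 20%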;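 further: compound exposure lasted 3 days before fixation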;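 on nuclei count: percent of the per-plate median nuclei count of sample wells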). Particulars: exon1htt(103Q)mCFP cell line, aggregate imaging, at 2 µM; inhibition of aggregation: stronger effect = higher value; nuclei count: measured here: cell count, toxicity.
Assay [3] in a line: endothelial E-selectin expression blockers – imaging, HUVEC, immunofluorescence, MLSMR starter and 10KST1 sets, primary screen (AID 487;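 active means visually confirmed hit in the image check and inhibition above 20%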;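 on inhibition: signal is fraction of cell area covered by stained E-selectin grains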;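 on nuclei count: 100% = median nuclei count of all wells on the same plate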). Conditions: HUVEC TNFalpha-induced E-selectin immunofluorescence imaging, at 2 µM; inhibition: stronger effect = higher value; nuclei count: measured here: cell number, toxicity.
Assay [4] deals with Voltage-gated potassium channel subunit beta-2 (Rattus norvegicus) (UniProt P62483). Nature of the assay: inhibitors of rat Kvbeta2 reductase activity – biochemical, NADPH fluorescence, primary screen (AID 622;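 active means fluorescence slope higher than the sample average by over 3 SD, cut at about -0.22 in these data, passing the limit was not always enough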;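 further: slope of raw intensity against log time taken from 70 to 1610 s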). Particulars: recombinant KvBeta, 4-cyanobenzaldehyde reduction, at 10 µM, stronger effect = higher value.
For assay [5] the target is unchanged. Nature of the assay: enhancers of rat Kvbeta2 NADPH turnover – biochemical, NADPH fluorescence, primary screen (AID 623;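 active means NADPH fluorescence slope more negative than the mean of all samples by about 3 SD, 99.7% confidence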;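 further: fluorescence intensity change per second fitted from 20 to 320 s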). Particulars: Recombinant KvBeta, NADPH fluorescence decrease slope, 10 min; at 10 µM; stronger effect = lower value.
Assay [6] deals with Alpha-2C adrenergic receptor (Homo sapiens) (UniProt P18825). Nature of the assay: compounds altering alpha2C-coupled GIRK flux – cell-based, HEK293 alpha2C/GIRK1/2, thallium flux, primary screen (AID 624;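 active means fluorescence slope after compound addition differing from the mean of all screened samples at 99.7% confidence, in either direction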;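 further: slope of fluorescence ratio to pre-addition baseline per second over 15 to 24 s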). Particulars: thallium flux BTC fluorescence, at 10 µM, actives lie on both sides.
Assay [7] can be described thus: inhibitors of larval lipid processing in zebrafish, primary screen, whole organism, PED6 fluorescence, gall bladder and intestine (AID 686).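 Further: larvae 5 to 7 days old with five fish per well; signal comes from phospholipase A2 cleavage of quenched PED6 carried via bile; overnight exposure to compound and PED6 before scoring.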 Particulars: Zebrafish larvae PED6 lipid processing, fluorescence scoring; screened at 20 µM (by protocol). A digest of the protocol: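 system = live zebrafish larvae aged 5-7 days, whole organism | probe or stimulus = ingested quenched lipid PED6 at 100 nM | doses = 20 µM single dose | timing = overnight exposure | detection = fluorescence microscopy with visual scoring of gall bladder and intestine | read-out = visual per-well fluorescence inhibition score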

A short description of assay [8]: blockers of RIG-like receptor reporter activation – cell-based, Sendai virus stimulus, luciferase, 10K MLSCN set, TLR/RLR signaling modifier project, primary screen (AID 602276;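 active means inhibition at or above 50% at 10 µM; inactive means inhibition below 50%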;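 further: firefly luciferase from ISG56 promoter only with Renilla not read in this screen; 0% = Sendai virus plus DMSO and 100% = medium plus DMSO without virus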). Conditions: HEK293 RL24 IRF3 luciferase reporter, at 10 µM, stronger effect = higher value. (In general: A reporter such as luciferase makes a cellular process visible.)
A short description of assay [9]: TLR3 IRF3 reporter activation blockers – cell-based, poly I:C stimulus, luciferase, 10K MLSCN set, primary screen (AID 602277;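 active means inhibition of the reporter signal at or above 50%; inactive means inhibition below 50%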). Particulars: HEK293-TLR3 RL24 IRF3 luciferase reporter, at 10 µM, stronger effect = higher value.

The source made the active and inactive calls.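 How the source made its calls, unless noted: active means a full or partial loss of lipid-probe fluorescence in the fish gall bladder, intestine or both, judged by eye; inactive means no fluorescence loss, or compound toxic to the fish.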

We go through 13 compounds from PubChem BioAssay.

In general, inhibition refers to the change of the read-out against control, counted positive when it falls.

Sequence of Alpha-2C adrenergic receptor (Homo sapiens) (P18825 whole entry, looked up): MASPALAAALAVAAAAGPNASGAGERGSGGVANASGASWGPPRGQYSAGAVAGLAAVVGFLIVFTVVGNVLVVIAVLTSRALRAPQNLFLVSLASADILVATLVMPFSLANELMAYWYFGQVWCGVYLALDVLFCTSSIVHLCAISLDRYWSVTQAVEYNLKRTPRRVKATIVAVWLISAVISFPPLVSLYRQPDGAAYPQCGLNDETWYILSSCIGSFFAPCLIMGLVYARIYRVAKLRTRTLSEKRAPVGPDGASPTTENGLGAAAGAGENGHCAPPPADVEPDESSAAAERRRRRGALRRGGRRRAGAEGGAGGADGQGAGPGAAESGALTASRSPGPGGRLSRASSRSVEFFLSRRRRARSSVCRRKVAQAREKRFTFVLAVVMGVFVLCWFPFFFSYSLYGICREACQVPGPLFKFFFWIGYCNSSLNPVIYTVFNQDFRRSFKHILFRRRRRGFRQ
Sequence of Voltage-gated potassium channel subunit beta-2 (Rattus norvegicus) (P62483 whole entry, looked up): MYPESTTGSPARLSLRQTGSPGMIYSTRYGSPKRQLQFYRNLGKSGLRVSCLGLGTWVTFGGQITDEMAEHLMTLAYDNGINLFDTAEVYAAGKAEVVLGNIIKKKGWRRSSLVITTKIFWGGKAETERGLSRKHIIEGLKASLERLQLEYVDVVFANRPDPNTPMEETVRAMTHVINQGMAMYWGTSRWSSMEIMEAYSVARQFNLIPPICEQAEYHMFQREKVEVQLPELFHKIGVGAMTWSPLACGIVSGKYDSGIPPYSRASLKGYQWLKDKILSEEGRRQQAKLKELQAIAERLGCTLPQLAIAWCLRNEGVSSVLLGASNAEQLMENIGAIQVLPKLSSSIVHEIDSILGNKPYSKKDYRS

As for `Cc1ccc(-n2c(C)cc3c2CCCC3=O)cc1`, the cell count in assay [1] is 313. The inhibition in assay [1] was 2.4% (inactive); in assay [3], -29.8% (inactive); in assay [8] it was 5.45% (inactive); in assay [9], 8.48% (inactive). In addition, the inhibition of aggregation in [2] is -9.3% (inactive). For the same compound, the nuclei count in [2] was 88.9%; in assay [3], 118%. In addition, the fluorescence slope in [4] was -0.366 (inactive). Further, the NADPH fluorescence slope in assay [5] was -7.7e-05 (inactive). Moreover, the slope in assay [6] is 0.00516 (inactive). The result in assay [7] was inactive.
As to `CC1CCCCC1NC(=O)COc1ccc(-n2cnnn2)cc1` (stereo unspecified), the cell count in assay [1] was found to be 508. The inhibition was 6.8% (inactive) in [1], -175% (inactive) in [3], 6.84% (inactive) in assay [8] and 25.1% (inactive) in assay [9]. The inhibition of aggregation in [2] was 5.2% (inactive). The figures for the nuclei count in assay [2] and in assay [3] were 81.6% and 108%, respectively. Also, in assay [4], the fluorescence slope is -0.449 (inactive). In assay [5], the NADPH fluorescence slope is -7.6e-05 (inactive). The slope in assay [6] is 0.00588 (inactive). For the same compound, the result in [7] was inactive.
For `COCCn1c(Sc2nc(C)cs2)nc2c1c(=O)[nH]c(=O)n2C`, in assay [1], the cell count was 422. Besides, the inhibition was 5% (inactive) in [1], -78.3% (inactive) in [3], 17.1% (inactive) in assay [8] and 11.3% (inactive) in assay [9]. The inhibition of aggregation in assay [2] was -38.9% (inactive). In addition, the results for the nuclei count in assay [2] and in assay [3] were 105% and 78.1%, respectively. Further, the fluorescence slope in [4] is -0.475 (inactive). In addition, the NADPH fluorescence slope in [5] is -1.5e-05 (inactive). In addition, the slope in assay [6] was 0.00482 (inactive). The compound was classed as inactive in assay [7].
Take `CCOc1ccc(NS(=O)(=O)c2cc(Cl)ccc2OC)cc1`: the cell count in assay [1] came to 279. The inhibition was -4.2% (inactive) in assay [1], -147% (inactive) in [3], 14.5% (inactive) in assay [8] and 21% (inactive) in [9]. Besides, the inhibition of aggregation in assay [2] is 19.4% (inactive). In addition, the nuclei count in [2] was 95.4%; in assay [3], 129%. Besides, the fluorescence slope in assay [4] is -0.282 (inactive). Also, the NADPH fluorescence slope in [5] was 1.3e-05 (inactive). For the same compound, the slope in assay [6] was 0.00586 (inactive). Further, in assay [7], the compound was classed as inactive.
For `COC(=O)c1[nH]c2ccc(C)cc2c1NC(=O)CN1CCC(C)CC1`, the cell count in assay [1] is 340. In addition, the inhibition is -0.4% (inactive) in assay [1], -18.4% (inactive) in [3], 4.88% (inactive) in assay [8] and 2.95% (inactive) in assay [9]. In assay [2], the inhibition of aggregation is 15.7% (inactive). The nuclei count came to 103% in [2] and 120% in assay [3]. The fluorescence slope in assay [4] is -0.337 (inactive). Further, the NADPH fluorescence slope in [5] is -5.5e-05 (inactive). In addition, in assay [6], the slope was 0.00492 (inactive). In [7], the compound was classed as inactive.
Regarding `COCCNC(=S)c1ccc(OC)cc1`, in assay [1], the cell count was found to be 318. Moreover, the inhibition was 4.7% (inactive) in assay [1], -41.9% (inactive) in [3], 4.72% (inactive) in assay [8] and 4.95% (inactive) in assay [9]. Moreover, the inhibition of aggregation in assay [2] was 1.2% (inactive). The nuclei count in assay [2] was determined as 121%; in assay [3], 123%. The fluorescence slope in [4] is -0.362 (inactive). Moreover, the NADPH fluorescence slope in assay [5] was -7.4e-05 (inactive). Further, the slope in [6] was 0.00489 (inactive). Besides, the outcome in assay [7] was inactive.
With `CCOC(=O)c1cc(-c2ccccc2)sc1N`, the cell count in assay [1] was found to be 389. The inhibition in assay [1] was -0.7% (inactive); in assay [3], -104% (inactive); in assay [8] it was -40.8% (inactive); in [9], -102% (inactive). Moreover, the inhibition of aggregation in [2] was 3.4% (inactive). The figures for the nuclei count in assay [2] and in assay [3] were 102% and 107%, respectively. The fluorescence slope in assay [4] is -0.351 (inactive). For the same compound, in [5], the NADPH fluorescence slope is -2e-05 (inactive). In addition, the slope in assay [6] was 0.0052 (inactive). Further, the compound was called inactive in assay [7].
Consider `O=C(c1cnc2sccn2c1=O)N1CCc2ccccc2C1`, for which, in assay [1], the cell count amounted to 438. The inhibition in assay [1] is -3% (inactive); in assay [3], -376% (inactive); in assay [8] it was -4.13% (inactive); in assay [9] it was 99% (active). Further, the inhibition of aggregation in assay [2] was 4.4% (inactive). For the same compound, the nuclei count in assay [2] was determined as 86.1%; in assay [3], 102%. Also, the fluorescence slope in assay [4] is -0.398 (inactive). In addition, the NADPH fluorescence slope in assay [5] was -5.3e-05 (inactive). Further, the slope in [6] was 0.00452 (inactive). Also, in assay [7], the call was inactive.
As to `CS(=O)(=O)N(CC(=O)Nc1ccc2c(c1)OCO2)Cc1ccc(Cl)cc1`, the cell count in assay [1] was found to be 303. The inhibition was 8.9% (inactive) in [1], -20.4% (inactive) in [3], 11.9% (inactive) in assay [8] and 17.7% (inactive) in assay [9]. Besides, in assay [2], the inhibition of aggregation is -3.1% (inactive). The nuclei count worked out at 92% in assay [2] and 88.8% in [3]. Also, in assay [4], the fluorescence slope is -0.428 (inactive). The NADPH fluorescence slope in assay [5] was -6.6e-05 (inactive). Besides, the slope in [6] is 0.00445 (inactive). For the same compound, the call in [7] was inactive.
Turning to `COc1ccc(-n2nc3cc(C)c(N)c(Br)c3n2)cc1`, the cell count in assay [1] came to 336. Also, the inhibition in [1] is -6.8% (inactive); in [3], -17.3% (inactive); in [8], -10.7% (inactive); in assay [9], -36.5% (inactive). In addition, the inhibition of aggregation in assay [2] was 3.9% (inactive). The nuclei count is 59.9% in assay [2] and 83.5% in assay [3]. Moreover, in assay [4], the fluorescence slope was -0.411 (inactive). Also, the NADPH fluorescence slope in assay [5] was -4.9e-05 (inactive). Also, the slope in assay [6] was 0.00393 (inactive). The compound was called inactive in assay [7].
Take `O=C(O)CCc1ccc(-c2cccs2)n1NC(=O)c1ccccc1Br`: in [1], the cell count is 338. Besides, the inhibition was -5.2% (inactive) in assay [1], -46.9% (inactive) in assay [3], 19.5% (inactive) in assay [8] and 14.2% (inactive) in [9]. Moreover, the inhibition of aggregation in assay [2] is 2.7% (inactive). The nuclei count came to 94.1% in [2] and 115% in [3]. In addition, the fluorescence slope in assay [4] is -0.416 (inactive). Besides, in [5], the NADPH fluorescence slope is -5.2e-05 (inactive). The slope in assay [6] is 0.0044 (inactive). Further, the call in assay [7] was inactive.
With `Cc1cc(=O)c2n(Cc3ccccc3Cl)nc[n+]2[nH]1`, in assay [1], the cell count stood at 800. The inhibition in assay [1] is 6% (inactive); in [3], -111% (inactive); in assay [8], 5.55% (inactive); in assay [9], 8.5% (inactive). Also, in assay [2], the inhibition of aggregation was 3% (inactive). For the same compound, the nuclei count is 97.2% in assay [2] and 120% in assay [3]. Moreover, the fluorescence slope in [4] was -0.397 (inactive). The NADPH fluorescence slope in [5] is -5.7e-05 (inactive). The slope in assay [6] was 0.00447 (inactive). For the same compound, the compound was classed as inactive in assay [7].
As to `OC(CNCCc1ccccc1)c1ccccc1` (stereo unspecified), the cell count in assay [1] came out at 586. Also, the inhibition in [1] was 11% (inactive); in [3] it was 48.6% (inactive); in [8], 11.9% (inactive); in [9] it was 15.7% (inactive). Moreover, in assay [2], the inhibition of aggregation is 14.9% (inactive). In addition, the nuclei count in assay [2] was 91.9%; in assay [3], 55.2%. Moreover, the fluorescence slope in [4] is -0.37 (inactive). Besides, in assay [5], the NADPH fluorescence slope is -7.3e-05 (inactive). Further, the slope in assay [6] is 0.00466 (inactive). For the same compound, in assay [7], the compound was classed as inactive.
